Structures are written as SMILES.

T1 sequence (Q7ZJM1 whole entry): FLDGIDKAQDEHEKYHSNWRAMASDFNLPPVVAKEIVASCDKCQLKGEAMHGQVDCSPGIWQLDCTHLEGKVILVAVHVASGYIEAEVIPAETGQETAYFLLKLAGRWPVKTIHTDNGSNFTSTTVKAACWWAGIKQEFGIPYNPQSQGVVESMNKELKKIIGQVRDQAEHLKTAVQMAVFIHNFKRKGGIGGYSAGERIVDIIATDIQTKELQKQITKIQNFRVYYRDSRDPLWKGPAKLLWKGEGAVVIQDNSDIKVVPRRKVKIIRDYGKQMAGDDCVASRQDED

The first assay has as its target T1, Human immunodeficiency virus type 1 integrase (Human immunodeficiency virus 1, UniProt Q7ZJM1). Put plainly: Inhibition of HIV1 integrase 3'-processing activity expressed in Escherichia coli by PAGE. The method in brief: (§1)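 Recombinant IN expressed in E. coli and purified with 10% glycerol in all buffers. 10 μL reactions held 400 nM IN, 20 nM 5'-end [³²P]-labeled oligonucleotide substrate and inhibitor at various concentrations, with 10% DMSO controls. Buffer was 50 mM MOPS pH 7.2 with 7.5 mM MgCl₂ (final), 30 min at 37 °C. Stopped with EDTA/formamide loading dye.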
The term IC50 denotes the concentration needed to halve the response being measured. In turn, `C[C@@H](c1ccccc1)N1Cc2ccc(O)c(O)c2C1=O` gave a 50% inhibitory concentration (IC50) of more than 333 µM.
Same read-out and setting: under `O=C1c2ccc(O)c(O)c2C(=O)N1[C@H]1CCc2ccccc21` stands 128 µM.
`C[C@H](C1CCc2ccccc21)N1Cc2ccc(O)c(O)c2C1=O` (stereo partly specified) gave an IC50 of more than 333 µM.
The same measure, in the same setting: for `C[C@@H](c1cccc2ccccc12)N1Cc2ccc(O)c(O)c2C1=O` the value was more than 111 µM; for `O=C1c2ccc(O)c(O)c2C(=O)N1[C@@H]1CCc2ccccc21`, 290 µM.
On the same count and under the same terms, under `O=C1c2c(ccc(O)c2O)CN1C1Cc2ccccc2C1` stands more than 333 µM; under `O=C1c2ccc(O)c(O)c2C(=O)N1Cc1cccc2ccccc12`, 150 µM.
`O=C1c2ccc(O)c(O)c2C(=O)N1CCc1ccccc1`: the 50% inhibitory concentration (IC50) stood at 157 µM.
Still for that read-out and setting: under `C[C@@H](C1CCCc2ccccc21)N1Cc2ccc(O)c(O)c2C1=O` (stereo partly specified) stands more than 333 µM.
Still for that read-out and setting: under `C[C@H](C1CCCc2ccccc21)N1Cc2ccc(O)c(O)c2C1=O` (stereo partly specified) stands more than 333 µM; under `O=C1c2ccc(O)c(O)c2C(=O)N1[C@H]1CCCc2ccccc21`, 111 µM.
Same read-out and setting: under `C[C@@H](C1CCc2ccccc21)N1Cc2ccc(O)c(O)c2C1=O` (stereo partly specified) stands more than 333 µM.
For `O=C1c2ccc(O)c(O)c2C(=O)N1[C@@H]1CCCc2ccccc21`, the IC50 is more than 333 µM.
The compound `C[C@@H](c1ccc2ccccc2c1)N1Cc2ccc(O)c(O)c2C1=O` came in with an IC50 of more than 111 µM.
The same measure, in the same setting: for `O=C1c2c(ccc(O)c2O)CN1Cc1ccc2ccccc2c1` the value was 24 µM.
On the same count and under the same terms, under `C[C@H](c1ccccc1)N1Cc2ccc(O)c(O)c2C1=O` stands more than 333 µM; under `C[C@H](c1cccc2ccccc12)N1Cc2ccc(O)c(O)c2C1=O`, more than 111 µM.
Same read-out and setting: for `O=C1c2ccc(O)c(O)c2C(=O)N1C1Cc2ccccc2C1` the value was 37 µM; for `O=C1c2ccc(O)c(O)c2C(=O)N1Cc1ccc2ccccc2c1`, 18 µM; for `C[C@H](c1ccc2ccccc2c1)N1Cc2ccc(O)c(O)c2C1=O`, more than 111 µM.

In the next assay the target is T1, Human immunodeficiency virus type 1 integrase. As to the kind of experiment: Inhibition of HIV1 integrase strand transfer activity expressed in Escherichia coli by PAGE. In a few lines: as §1
On to `C[C@@H](c1ccccc1)N1Cc2ccc(O)c(O)c2C1=O`, for which the IC50 came to 45 µM.
On the same count and under the same terms, under `O=C1c2ccc(O)c(O)c2C(=O)N1[C@H]1CCc2ccccc21` stands 1.8 µM.
The same measure, in the same setting: for `C[C@H](C1CCc2ccccc21)N1Cc2ccc(O)c(O)c2C1=O` (stereo partly specified) the value was 99 µM; for `C[C@@H](c1cccc2ccccc12)N1Cc2ccc(O)c(O)c2C1=O`, 4 µM.
With `O=C1c2ccc(O)c(O)c2C(=O)N1[C@@H]1CCc2ccccc21`, the half-maximal inhibitory concentration (IC50) worked out at 12 µM.
On the same count and under the same terms, for `O=C1c2c(ccc(O)c2O)CN1C1Cc2ccccc2C1` the value was 23 µM; for `O=C1c2ccc(O)c(O)c2C(=O)N1Cc1cccc2ccccc12`, 0.72 µM; for `O=C1c2ccc(O)c(O)c2C(=O)N1CCc1ccccc1`, 6.8 µM.
The same measure, in the same setting: for `C[C@@H](C1CCCc2ccccc21)N1Cc2ccc(O)c(O)c2C1=O` (stereo partly specified) the value was 9 µM; for `C[C@H](C1CCCc2ccccc21)N1Cc2ccc(O)c(O)c2C1=O` (stereo partly specified), 121 µM.
Same read-out and setting: for `O=C1c2ccc(O)c(O)c2C(=O)N1[C@H]1CCCc2ccccc21` the value was 10 µM; for `C[C@@H](C1CCc2ccccc21)N1Cc2ccc(O)c(O)c2C1=O` (stereo partly specified), 6 µM; for `O=C1c2ccc(O)c(O)c2C(=O)N1[C@@H]1CCCc2ccccc21`, 81 µM.
In turn, `C[C@@H](c1ccc2ccccc2c1)N1Cc2ccc(O)c(O)c2C1=O` displayed an IC50 of 4.6 µM.
The same measure, in the same setting: under `O=C1c2c(ccc(O)c2O)CN1Cc1ccc2ccccc2c1` stands 0.8 µM; under `C[C@H](c1ccccc1)N1Cc2ccc(O)c(O)c2C1=O`, 100 µM; under `C[C@H](c1cccc2ccccc12)N1Cc2ccc(O)c(O)c2C1=O`, 48.3 µM.
Regarding `O=C1c2ccc(O)c(O)c2C(=O)N1C1Cc2ccccc2C1`, the IC50 amounted to 4 µM.
Regarding `O=C1c2ccc(O)c(O)c2C(=O)N1Cc1ccc2ccccc2c1`, inhibition was half-maximal at 0.96 µM (IC50). Against the preceding compound, the IC50 is about 4.2-fold lower.
As to `C[C@H](c1ccc2ccccc2c1)N1Cc2ccc(O)c(O)c2C1=O`, the IC50 was found to be 24 µM. Compared with the last compound, the IC50 is about 25-fold higher.
Still for that read-out and setting: for `O=C1c2ccc(O)c(O)c2C(=O)N1Cc1ccccc1` the value was 0.39 µM.

The record behind these values is ChEMBL document CHEMBL1155254, “Diketoacid-genre HIV-1 integrase inhibitors containing enantiomeric arylamide functionality” (Bioorg Med Chem, 2009).
